Experimental data taken from ChEMBL document CHEMBL1126571, “Isocyanines and pseudoisocyanines as a novel class of potent noradrenaline transport inhibitors: synthesis, detection, and biological activity” (J Med Chem, 1993).

Experiments:
[1] = Partition coefficient (logP); type: physicochemical; details: octanol/water
Procedure, shortened: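 Shake-flask octanol/water partition: compound diluted from ethanolic stock to 20 μmol/L in octanol-saturated sodium phosphate buffer (10 mmol/L, pH 7.4). Absorbance read before and after shaking 2 h at 21 °C with buffer-saturated 1-octanol (buffer:octanol volume ratio f), phases split by centrifugation. P = (Ao − Ax)/Ax × f. Read at 520 nm (pseudoisocyanines) or 565 nm (isocyanines); SEM, n = 4.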

[2] = tested on: PC-12; assay: Tested for the inhibition of neuronal type of noradrenaline uptake in clonal PC12 cells; type: functional, cell-based; details: Rattus norvegicus
[3] = tested on: CAKI-1; assay: Tested for the inhibition of extraneuronal [3H]norepinephrine uptake in Caki-1 cells; type: functional, cell-based; details: Homo sapiens, CAKI-1, 15 min
Procedure, shortened: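 Human renal carcinoma Caki-1 monolayers expressing extraneuronal noradrenaline transport. Preincubated 20 min at 37 °C in HEPES buffer pH 7.4 with U-0521 and pargyline (10 μmol/L each) and ascorbate 1 mmol/L, then incubated 15 min at 37 °C with 100 nmol/L [3H]noradrenaline. Inhibitor present throughout. Cells rinsed ice-cold, read by scintillation. Specific uptake is the fraction sensitive to 100 μmol/L O-methylisoprenaline. IC50 from Hill fit, geometric mean with 95% confidence limits.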

SMILES | logP [1] | IC50 [2] [µM] | IC50 [3] [µM]
CC[n+]1c(Cc2ccc3ccccc3[n+]2CC)ccc2ccccc21 | 0.65 | 3 | 0.012
CC(C)N1/C(=C\c2cc[n+](C(C)C)c3ccccc23)C=Cc2ccccc21 [DISPROCYNIUM24] | 1.16 |  | 0.014
CC(C)[n+]1ccc(/C=C2/C=Cc3ccccc3N2C)c2ccccc21 | 0.92 |  | 0.051
C[n+]1c(Cc2ccc3ccccc3[n+]2C)ccc2ccccc21 | 0.34 |  | 0.094
CCN1/C(=C\c2cc[n+](CC)c3ccccc23)C=Cc2ccccc21 | 0.86 |  | 0.029
CN1C=C/C(=C/c2ccc3ccccc3[n+]2C)c2ccccc21 | 0.81 |  | 0.1
CC[n+]1c(Cc2ccc3ccccc3[n+]2C(C)C)ccc2ccccc21 | 0.84 |  | 0.013
